# ChEMBL document CHEMBL4152367, “Discovery of a Potent Thiazolidine Free Fatty Acid Receptor 2 Agonist with Favorable Pharmacokinetic Properties” (J Med Chem, 2018)
# Activity calls are given as the source filed them. The calls are words filed in the database; no cut-off is given here.
# Assays:
# [1] = Cmax in Balb/c mouse at 10 mg/kg, po by HPLC-MS/MS analysis; assay type: ADME, organism-based; parameters: dose 10 mg/kg, route oral; conditions: in vivo
# How it was run: (§1)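 Balb/c mice dosed at 5 mg/kg iv or 10 mg/kg po. Plasma concentrations over time used to derive t1/2, AUC0–∞, Vd and total clearance (iv), and tmax, Cmax, AUC0–∞ and oral bioavailability (po).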
# [2] = Half life in Balb/c mouse at 5 mg/kg, iv by HPLC-MS/MS analysis; assay type: ADME, organism-based; conditions: in vivo; how it was run: as §1
# [3] = target: T1, Peroxisome proliferator-activated receptor gamma (Homo sapiens) (UniProt P37231); assay: Antagonist activity at human PPARgamma expressed in Escherichia coli assessed as inhibition of rosiglitazone-induced calcium flux at 10 uM by fluorimetry
# T1 sequence (whole entry): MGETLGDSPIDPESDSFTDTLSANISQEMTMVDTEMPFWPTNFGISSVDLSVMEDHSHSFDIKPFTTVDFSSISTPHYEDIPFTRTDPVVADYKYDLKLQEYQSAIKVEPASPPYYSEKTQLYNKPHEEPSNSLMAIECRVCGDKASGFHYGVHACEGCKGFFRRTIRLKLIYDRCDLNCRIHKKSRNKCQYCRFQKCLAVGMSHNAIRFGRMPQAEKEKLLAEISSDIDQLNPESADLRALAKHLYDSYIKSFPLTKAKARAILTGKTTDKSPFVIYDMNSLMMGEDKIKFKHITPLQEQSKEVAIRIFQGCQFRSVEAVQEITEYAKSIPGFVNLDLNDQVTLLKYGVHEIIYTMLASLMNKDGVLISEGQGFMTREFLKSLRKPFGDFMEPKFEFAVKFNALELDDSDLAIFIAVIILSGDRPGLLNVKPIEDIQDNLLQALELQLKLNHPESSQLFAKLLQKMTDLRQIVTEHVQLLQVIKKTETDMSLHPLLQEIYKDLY
# [4] = Metabolic stability in Balb/c mouse primary hepatocytes assessed as compound recovery after 2 hrs by LC-MS/MS analysis; assay type: ADME, cell-based, Hepatocyte; conditions: read-out: Drug recovery
# [5] = Metabolic stability in mouse liver microsomes assessed as compound remaining at 1 uM after 1 hr by HPLC method; assay type: ADME, microsome; conditions: read-out: Stability
# How it was run: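 Mouse liver microsomes 0.5 mg/mL with 1 µM test compound in 0.1 M PBS pH 7.4 plus NADPH. Pre-incubated 5 min at 37 °C before microsome addition, then 1 h at 37 °C with shaking. Quenched with ice-cold MeOH/MeCN 1:1, centrifuged; HPLC analysis relative to the 0 min sample.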
# [6] = target: T2, Free fatty acid receptor 4 (Homo sapiens) (UniProt Q5NUL3); assay: Antagonist activity at human FFA4 receptor expressed in HEK293 cells assessed as inhibition of GW9508-induced of calcium flux at 10 uM by fluorimetry; assay type: functional, cell-based
# T2 sequence (whole entry): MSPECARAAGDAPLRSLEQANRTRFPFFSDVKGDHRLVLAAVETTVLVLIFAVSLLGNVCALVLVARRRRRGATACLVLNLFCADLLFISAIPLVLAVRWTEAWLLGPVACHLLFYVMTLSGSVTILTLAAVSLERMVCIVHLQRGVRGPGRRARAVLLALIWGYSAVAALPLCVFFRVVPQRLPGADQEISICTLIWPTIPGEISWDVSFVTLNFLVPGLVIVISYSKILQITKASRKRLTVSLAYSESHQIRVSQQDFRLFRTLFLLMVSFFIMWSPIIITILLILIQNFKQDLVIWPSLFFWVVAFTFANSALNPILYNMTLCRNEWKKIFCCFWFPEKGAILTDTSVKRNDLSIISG
# [7] = target: T3, Oxysterols receptor LXR-beta (Homo sapiens) (UniProt P55055); assay: Antagonist activity at human LXRbeta expressed in Escherichia coli assessed as inhibition of T0901317-induced calcium flux at 10 uM by fluorimetry
# T3 sequence (whole entry): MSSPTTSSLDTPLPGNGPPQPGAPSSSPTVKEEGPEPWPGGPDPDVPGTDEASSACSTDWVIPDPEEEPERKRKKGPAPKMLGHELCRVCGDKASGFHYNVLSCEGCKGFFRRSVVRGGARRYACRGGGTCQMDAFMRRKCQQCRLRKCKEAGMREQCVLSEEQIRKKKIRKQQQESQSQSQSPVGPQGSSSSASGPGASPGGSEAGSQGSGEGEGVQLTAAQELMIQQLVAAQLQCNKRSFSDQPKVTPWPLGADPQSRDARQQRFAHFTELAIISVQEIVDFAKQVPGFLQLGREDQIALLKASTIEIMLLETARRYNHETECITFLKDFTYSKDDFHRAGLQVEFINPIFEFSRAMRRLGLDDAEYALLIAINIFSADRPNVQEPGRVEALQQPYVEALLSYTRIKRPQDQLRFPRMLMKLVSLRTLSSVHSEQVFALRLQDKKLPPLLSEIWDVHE
# [8] = target: Free fatty acid receptor 1 (Homo sapiens) (UniProt O14842); assay: Agonist activity at human FFA1R expressed in HEK293 cells assessed as induction of calcium flux at 10 uM by fluorimetry; assay type: functional, cell-based
# Free fatty acid receptor 1 (Homo sapiens), sequence (O14842 whole entry): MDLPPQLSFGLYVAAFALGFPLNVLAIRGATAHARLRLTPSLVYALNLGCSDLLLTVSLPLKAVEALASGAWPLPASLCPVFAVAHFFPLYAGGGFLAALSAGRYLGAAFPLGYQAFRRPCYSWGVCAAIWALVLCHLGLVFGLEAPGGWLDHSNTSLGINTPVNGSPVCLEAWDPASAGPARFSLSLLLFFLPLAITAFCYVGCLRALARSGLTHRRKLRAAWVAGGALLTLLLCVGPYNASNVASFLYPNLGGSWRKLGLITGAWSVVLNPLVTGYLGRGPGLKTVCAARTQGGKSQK
# [9] = target: T4, Oxysterols receptor LXR-alpha (Homo sapiens) (UniProt Q13133); assay: Antagonist activity at human LXRalpha expressed in Escherichia coli assessed as inhibition of T0901317-induced calcium flux at 10 uM by fluorimetry
# T4 sequence (whole entry): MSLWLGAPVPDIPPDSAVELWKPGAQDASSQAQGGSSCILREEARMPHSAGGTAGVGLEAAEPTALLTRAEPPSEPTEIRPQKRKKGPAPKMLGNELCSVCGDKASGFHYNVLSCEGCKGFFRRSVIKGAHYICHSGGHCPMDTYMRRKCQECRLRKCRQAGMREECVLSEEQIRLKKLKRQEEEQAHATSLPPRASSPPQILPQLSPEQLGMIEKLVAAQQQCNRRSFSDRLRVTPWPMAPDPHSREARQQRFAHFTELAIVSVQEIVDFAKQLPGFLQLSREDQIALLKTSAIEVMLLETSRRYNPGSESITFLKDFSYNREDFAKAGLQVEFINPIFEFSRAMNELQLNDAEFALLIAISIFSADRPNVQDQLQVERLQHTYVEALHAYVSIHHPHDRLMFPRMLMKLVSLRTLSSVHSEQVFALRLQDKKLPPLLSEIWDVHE
# [10] = target: T4, Oxysterols receptor LXR-alpha (Homo sapiens); assay: Agonist activity at human LXRalpha expressed in Escherichia coli assessed as induction of calcium flux at 10 uM by fluorimetry
smiles,measurement,setting,value
Cc1noc(C)c1-c1ccc(C(=O)N2[C@@H](c3ccccc3Cl)SC[C@H]2C(=O)O)cc1,Cmax,[1],2880 ng/mL
same,half-life,[2],2.3 h
same,inhibition,[3],inactive
same,remaining at 2 h,[4],72%
same,"remaining at 1 h, 1 µM",[5],82%
same,inhibition,[6],inactive
same,inhibition,[7],inactive
same,Activity,[8],inactive
same,inhibition,[9],inactive
same,Activity,[10],inactive
